Experimental data reported in ChEMBL document CHEMBL1127011, “Structure-activity relationship of glycine betaine analogs on osmotolerance of enteric bacteria” (1993).

Key:
Assay type in all cases: functional
Escherichia coli [1] = assay: Maximum NaCl molar concentration that showed 50% bacterial growth in Escherichia coli ATCC 25922 at MM+0.1 mmol GB (Glycine Betaine)
Procedure, shortened: (§1)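 Single colony from MacConkey agar subcultured overnight in minimal medium at 37 °C. Inoculum: 1:200 dilution of 0.5 McFarland standard (~5 × 10^5 cfu/mL final) into minimal medium with NaCl 0.1–1 M in 0.1 M steps. Test compound 0.1 mM, alone or with GB or Chol 0.1 mM. OD600 read at 48 h. Endpoint is highest NaCl giving ≥50% growth versus full-growth tubes. Mean of three ±SD.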

Escherichia coli [2] = assay: Maximum NaCl molar concentration that showed 50% bacterial growth in Escherichia coli K10 at MM+0.1 mmol GB (Glycine Betaine); procedure, shortened: as §1
Escherichia coli [3] = assay: Maximum NaCl molar concentration that showed 50% bacterial growth in Escherichia coli K10 at MM+0.1 mmol Choline; procedure, shortened: as §1
Escherichia coli [4] = assay: Maximum NaCl molar concentration that showed 50% bacterial growth in Escherichia coli K10 at minimum media (MM); procedure, shortened: as §1
Escherichia coli [5] = assay: Maximum NaCl molar concentration that showed 50% bacterial growth in Escherichia coli 31 at MM+0.1 mmol Choline; procedure, shortened: as §1
Escherichia coli [6] = assay: Maximum NaCl molar concentration that showed 50% bacterial growth in Escherichia coli 31 at minimum media (MM); procedure, shortened: as §1
Escherichia coli [7] = assay: Maximum NaCl molar concentration that showed 50% bacterial growth in Escherichia coli ATCC 25922 at MM+0.1 mmol Choline; procedure, shortened: as §1
Escherichia coli [8] = assay: Maximum NaCl molar concentration that showed 50% bacterial growth in Escherichia coli 31 at MM+0.1 mmol GB (Glycine Betaine); procedure, shortened: as §1
Escherichia coli [9] = assay: Maximum NaCl molar concentration that showed 50% bacterial growth in Escherichia coli ATCC 25922 at minimum media (MM); procedure, shortened: as §1

`C[N+](C)(C)CC(=O)Nc1ccc(S(=O)(=O)NC(=O)C[N+](C)(C)C)cc1.[Cl-].[Cl-]` was tested, and the Max salt tolerance (Escherichia coli [1]) was 0.83, the Max salt tolerance (Escherichia coli [2]) was 0.9 and the Max salt tolerance (Escherichia coli [3]) was 0.86. The Max salt tolerance (Escherichia coli [4]) was 0.56, the Max salt tolerance (Escherichia coli [5]) was 0.9 and the Max salt tolerance (Escherichia coli [6]) was 0.73. For the same compound, the Max salt tolerance (Escherichia coli [7]) was 0.8, the Max salt tolerance (Escherichia coli [8]) was 0.9 and the Max salt tolerance (Escherichia coli [9]) was 0.5.
With `C[N+]1(CS(=O)(=O)[O-])CCCCC1` the Max salt tolerance (Escherichia coli [1]) was 0.86, the Max salt tolerance (Escherichia coli [2]) was 0.9 and the Max salt tolerance (Escherichia coli [3]) was 0.5. The Max salt tolerance (Escherichia coli [4]) was 0.35, the Max salt tolerance (Escherichia coli [5]) was 0.88 and the Max salt tolerance (Escherichia coli [6]) was 0.43. The Max salt tolerance (Escherichia coli [7]) was 0.2, the Max salt tolerance (Escherichia coli [8]) was 0.93 and the Max salt tolerance (Escherichia coli [9]) was 0.13.
Work on `C[N+](C)(C)CC(=O)[N-]S(=O)(=O)c1ccccc1` yielded a Max salt tolerance (Escherichia coli [1]) of 0.83, a Max salt tolerance (Escherichia coli [2]) of 0.9 and a Max salt tolerance (Escherichia coli [3]) of 0.86. For the same compound, the Max salt tolerance (Escherichia coli [4]) was 0.56, the Max salt tolerance (Escherichia coli [5]) was 0.9 and the Max salt tolerance (Escherichia coli [6]) was 0.73. It also gave a Max salt tolerance (Escherichia coli [7]) of 0.8, a Max salt tolerance (Escherichia coli [8]) of 0.9 and a Max salt tolerance (Escherichia coli [9]) of 0.5.
Work on `C[N+](C)(C)CC(=O)[N-]S(=O)(=O)c1ccc(NC(=O)CCl)cc1` yielded a Max salt tolerance (Escherichia coli [1]) of 0.86, a Max salt tolerance (Escherichia coli [2]) of 0.86 and a Max salt tolerance (Escherichia coli [3]) of 0.8. It also gave a Max salt tolerance (Escherichia coli [4]) of 0.3, a Max salt tolerance (Escherichia coli [5]) of 0.8 and a Max salt tolerance (Escherichia coli [6]) of 0.63. It also gave a Max salt tolerance (Escherichia coli [7]) of 0.8, a Max salt tolerance (Escherichia coli [8]) of 0.9 and a Max salt tolerance (Escherichia coli [9]) of 0.1.
Work on `C[N+](C)(C)CC(=O)Nc1ccc(S(N)(=O)=O)cc1.[Cl-]` yielded a Max salt tolerance (Escherichia coli [1]) of 0.83, a Max salt tolerance (Escherichia coli [2]) of 0.9 and a Max salt tolerance (Escherichia coli [3]) of 0.86. The Max salt tolerance (Escherichia coli [4]) was 0.56, the Max salt tolerance (Escherichia coli [5]) was 0.9 and the Max salt tolerance (Escherichia coli [6]) was 0.73. For the same compound, the Max salt tolerance (Escherichia coli [7]) was 0.8, the Max salt tolerance (Escherichia coli [8]) was 0.9 and the Max salt tolerance (Escherichia coli [9]) was 0.5.
`C[N+]1(CS(=O)(=O)[O-])CCCC1` showed a Max salt tolerance (Escherichia coli [1]) of 0.87, a Max salt tolerance (Escherichia coli [2]) of 0.97 and a Max salt tolerance (Escherichia coli [3]) of 0.6. The Max salt tolerance (Escherichia coli [4]) was 0.5, the Max salt tolerance (Escherichia coli [5]) was 0.86 and the Max salt tolerance (Escherichia coli [6]) was 0.7. For the same compound, the Max salt tolerance (Escherichia coli [7]) was 0.2, the Max salt tolerance (Escherichia coli [8]) was 0.93 and the Max salt tolerance (Escherichia coli [9]) was 0.13.
`C[N+](C)(C)CC(=O)[N-]S(=O)(=O)c1ccc(NC(=O)CI)cc1` showed a Max salt tolerance (Escherichia coli [1]) of 0.86, a Max salt tolerance (Escherichia coli [2]) of 0.86 and a Max salt tolerance (Escherichia coli [3]) of 0.8. For the same compound, the Max salt tolerance (Escherichia coli [4]) was 0.3, the Max salt tolerance (Escherichia coli [5]) was 0.8 and the Max salt tolerance (Escherichia coli [6]) was 0.63. For the same compound, the Max salt tolerance (Escherichia coli [7]) was 0.8, the Max salt tolerance (Escherichia coli [8]) was 0.9 and the Max salt tolerance (Escherichia coli [9]) was 0.1.
With `CCC(=O)Nc1ccc(S(=O)(=O)[N-]C(=O)C[N+](C)(C)C)cc1` the Max salt tolerance (Escherichia coli [1]) was 0.86, the Max salt tolerance (Escherichia coli [2]) was 0.9 and the Max salt tolerance (Escherichia coli [3]) was 0.83. For the same compound, the Max salt tolerance (Escherichia coli [4]) was 0.57, the Max salt tolerance (Escherichia coli [5]) was 0.8 and the Max salt tolerance (Escherichia coli [6]) was 0.7. For the same compound, the Max salt tolerance (Escherichia coli [7]) was 0.8, the Max salt tolerance (Escherichia coli [8]) was 0.9 and the Max salt tolerance (Escherichia coli [9]) was 0.4.
`C[N+](C)(C)CS(=O)(=O)[O-]` was tested, and the Max salt tolerance (Escherichia coli [1]) was 0.86, the Max salt tolerance (Escherichia coli [2]) was 0.93 and the Max salt tolerance (Escherichia coli [3]) was 0.9. The Max salt tolerance (Escherichia coli [4]) was 0.83, the Max salt tolerance (Escherichia coli [5]) was 0.9 and the Max salt tolerance (Escherichia coli [6]) was 0.83. It also gave a Max salt tolerance (Escherichia coli [7]) of 0.33, a Max salt tolerance (Escherichia coli [8]) of 0.9 and a Max salt tolerance (Escherichia coli [9]) of 0.27.
`C[N+]1(CS(=O)(=O)[O-])CCOCC1` showed a Max salt tolerance (Escherichia coli [1]) of 0.83, a Max salt tolerance (Escherichia coli [2]) of 0.97 and a Max salt tolerance (Escherichia coli [3]) of 0.87. The Max salt tolerance (Escherichia coli [4]) was 0.63, the Max salt tolerance (Escherichia coli [5]) was 0.9 and the Max salt tolerance (Escherichia coli [6]) was 0.77. It also gave a Max salt tolerance (Escherichia coli [7]) of 0.23, a Max salt tolerance (Escherichia coli [8]) of 0.97 and a Max salt tolerance (Escherichia coli [9]) of 0.2.
Compound `CC(=O)Nc1ccc(S(=O)(=O)[N-]C(=O)C[N+](C)(C)C)cc1` has a Max salt tolerance (Escherichia coli [1]) of 0.86, a Max salt tolerance (Escherichia coli [2]) of 0.9 and a Max salt tolerance (Escherichia coli [3]) of 0.83. For the same compound, the Max salt tolerance (Escherichia coli [4]) was 0.57, the Max salt tolerance (Escherichia coli [5]) was 0.8 and the Max salt tolerance (Escherichia coli [6]) was 0.7. The Max salt tolerance (Escherichia coli [7]) was 0.8, the Max salt tolerance (Escherichia coli [8]) was 0.9 and the Max salt tolerance (Escherichia coli [9]) was 0.4.
Work on `Br.C[N+](C)(C)CC(=O)[N-]S(=O)(=O)c1ccc(NC(=O)CBr)cc1` yielded a Max salt tolerance (Escherichia coli [1]) of 0.86, a Max salt tolerance (Escherichia coli [2]) of 0.86 and a Max salt tolerance (Escherichia coli [3]) of 0.8. For the same compound, the Max salt tolerance (Escherichia coli [4]) was 0.3, the Max salt tolerance (Escherichia coli [5]) was 0.8 and the Max salt tolerance (Escherichia coli [6]) was 0.63. It also gave a Max salt tolerance (Escherichia coli [7]) of 0.8, a Max salt tolerance (Escherichia coli [8]) of 0.9 and a Max salt tolerance (Escherichia coli [9]) of 0.1.
`C[N+](C)(C)CC(=O)NS(=O)(=O)c1ccc(N)cc1.[Cl-]` gave a Max salt tolerance (Escherichia coli [1]) of 0.83, a Max salt tolerance (Escherichia coli [2]) of 0.9 and a Max salt tolerance (Escherichia coli [3]) of 0.86. The Max salt tolerance (Escherichia coli [4]) was 0.56, the Max salt tolerance (Escherichia coli [5]) was 0.9 and the Max salt tolerance (Escherichia coli [6]) was 0.73. For the same compound, the Max salt tolerance (Escherichia coli [7]) was 0.8, the Max salt tolerance (Escherichia coli [8]) was 0.9 and the Max salt tolerance (Escherichia coli [9]) was 0.5.
Compound `C[N+](C)(C)CP(=O)([O-])O` [HYDROGEN (TRIMETHYLAMMONIO)METHYLPHOSPHONATE] has a Max salt tolerance (Escherichia coli [1]) of 0.8, a Max salt tolerance (Escherichia coli [2]) of 0.87 and a Max salt tolerance (Escherichia coli [3]) of 0.77. For the same compound, the Max salt tolerance (Escherichia coli [4]) was 0.4, the Max salt tolerance (Escherichia coli [5]) was 0.83 and the Max salt tolerance (Escherichia coli [6]) was 0.6. It also gave a Max salt tolerance (Escherichia coli [7]) of 0.77, a Max salt tolerance (Escherichia coli [8]) of 0.9 and a Max salt tolerance (Escherichia coli [9]) of 0.33.
